Series [1] relates to Staphylococcus aureus. Put plainly: Antibacterial activity against rifampicin resistant Staphylococcus aureus harboring RpoBH481Y mutant assessed as inhibition of bacterial growth. The series is classed as functional.
Series [2] deals with Staphylococcus aureus. The series can be described thus: Antibacterial activity against wild type Staphylococcus aureus assessed as inhibition of bacterial growth. It counts as functional.
The test system of series [3] is Staphylococcus aureus. The series can be described thus: Antibacterial activity against ciprofloxacin resistant Staphylococcus aureus harboring ParCS80F and GyrAS84L double mutant assessed as inhibition of bacterial growth. It counts as functional.
The test system of series [4] is Staphylococcus aureus. The series can be described thus: Antibacterial activity against Staphylococcus aureus harboring RpoBH481Y/ParCS80F/GyrAS84L triple mutant assessed as inhibition of bacterial growth. It counts as functional.
The test system of the next series is Escherichia coli. The series can be described thus: Antibacterial activity against Escherichia coli assessed as inhibition of bacterial growth. It counts as functional. In short, it runs like this:
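Run in duplicate, with the same result obtained in each trial.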

The next series relates to HEK293. Put plainly: Cytotoxicity against HEK293 cells. It counts as toxicity, cell-based, Homo sapiens.

The values below come from ChEMBL document CHEMBL5143539, “Synthesis and evaluation of dual-action kanglemycin-fluoroquinolone hybrid antibiotics” (Bioorg Med Chem Lett, 2022).

In brackets after ≈: the same amount, converted by molar mass.

For orientation: MIC means the smallest concentration in the dilution series that meets the test's criterion for growth inhibition. Broadly, the IC50 is the concentration at which inhibition is half-maximal. A low value points to higher potency. On to `CC(=O)O[C@H]1[C@H](C)[C@H](O)[C@H](C)[C@@H](O)[C@@H](C(C)OC(=O)C(C)(C)CC(=O)O)/C=C/C=C(/C)C(=O)Nc2c3oc4cc(NCCCCCCCCC(=O)N5Cc6cc(-c7ccc8c(=O)c(C(=O)O)cn(C9CC9)c8c7OC(F)F)ccc6[C@H]5C)cc(O)c4nc-3c3c4c(c(C)c(O)c3c2=O)O[C@](C)(O/C=C/[C@H](O[C@H]2C[C@@H]3OCO[C@@H]3[C@@H](C)O2)[C@H]1C)C4=O` (some centres not stated), for which the MIC in the series with Staphylococcus aureus [1] is 8 µg/mL (≈ 4.8 µM); with Staphylococcus aureus [2] it was 4 µg/mL (≈ 2.4 µM); with Staphylococcus aureus [3] it was 4 µg/mL (≈ 2.4 µM); in the series on Staphylococcus aureus [4], greater than 64 µg/mL; with Escherichia coli it was greater than 64 µg/mL. The molecule further yielded an IC50 with HEK293 greater than 64 µg/mL.
For the molecule `CC(=O)O[C@H]1[C@H](C)[C@H](O)[C@H](C)[C@@H](O)[C@@H](C(C)OC(=O)C(C)(C)CC(=O)O)/C=C/C=C(/C)C(=O)Nc2c3oc4cc(NCCCCCC(=O)N5Cc6cc(-c7ccc8c(=O)c(C(=O)O)cn(C9CC9)c8c7OC(F)F)ccc6[C@H]5C)cc(O)c4nc-3c3c4c(c(C)c(O)c3c2=O)O[C@](C)(O/C=C/[C@H](O[C@H]2C[C@@H]3OCO[C@@H]3[C@@H](C)O2)[C@H]1C)C4=O` (some centres not stated), the MIC in the series on Staphylococcus aureus [1] was 4 µg/mL (≈ 2.46 µM); with Staphylococcus aureus [2] it was 1 µg/mL (≈ 0.615 µM); in the series on Staphylococcus aureus [3], 2 µg/mL (≈ 1.23 µM); in the series on Staphylococcus aureus [4], greater than 64 µg/mL; with Escherichia coli, greater than 64 µg/mL. In addition, in the series on HEK293, the IC50 was greater than 64 µg/mL.
For `CC(=O)O[C@H]1[C@H](C)[C@H](O)[C@H](C)[C@@H](O)[C@@H](C(C)OC(=O)C(C)(C)CC(=O)O)/C=C/C=C(/C)C(=O)Nc2c3oc4cc(NCCCN5Cc6cc(-c7ccc8c(=O)c(C(=O)O)cn(C9CC9)c8c7OC(F)F)ccc6[C@H]5C)cc(O)c4nc-3c3c4c(c(C)c(O)c3c2=O)O[C@](C)(O/C=C/[C@H](O[C@H]2C[C@@H]3OCO[C@@H]3[C@@H](C)O2)[C@H]1C)C4=O` (some centres not stated), the minimum inhibitory concentration (MIC) was 8 µg/mL (≈ 5.1 µM) in the series on Staphylococcus aureus [1]; 4 µg/mL (≈ 2.55 µM) in the series with Staphylococcus aureus [2]; 16 µg/mL (≈ 10.2 µM) in the series on Staphylococcus aureus [3]; greater than 64 µg/mL in the series with Staphylococcus aureus [4]; greater than 64 µg/mL with Escherichia coli. The molecule further showed an IC50 with HEK293 greater than 64 µg/mL.
In the case of `CC(=O)O[C@H]1[C@H](C)[C@H](O)[C@H](C)[C@@H](O)[C@@H](C(C)OC(=O)C(C)(C)CC(=O)O)/C=C/C=C(/C)C(=O)Nc2c3oc4cc(N5CCCn6nc(C(=O)N7Cc8cc(-c9ccc%10c(=O)c(C(=O)O)cn(C%11CC%11)c%10c9OC(F)F)ccc8[C@H]7C)cc6C5)cc(O)c4nc-3c3c4c(c(C)c(O)c3c2=O)O[C@](C)(O/C=C/[C@H](O[C@H]2C[C@@H]3OCO[C@@H]3[C@@H](C)O2)[C@H]1C)C4=O` (some centres not stated), the MIC in the series on Staphylococcus aureus [1] is greater than 64 µg/mL; in the series on Staphylococcus aureus [2], 16 µg/mL (≈ 9.55 µM); with Staphylococcus aureus [3] it was 16 µg/mL (≈ 9.55 µM); in the series on Staphylococcus aureus [4] it was greater than 64 µg/mL; in the series on Escherichia coli it was greater than 64 µg/mL. In the series on HEK293, this molecule registered an IC50 greater than 64 µg/mL.
For `COc1c(N2CCCC(N(C)CCCNc3cc(O)c4nc5c6c7c8c(C)c(O)c6c(=O)c(c-5oc4c3)NC(=O)/C(C)=C\C=C\[C@H](C(C)OC(=O)C(C)(C)CC(=O)O)[C@H](O)[C@@H](C)[C@@H](O)[C@@H](C)[C@H](OC(C)=O)[C@H](C)[C@@H](O[C@H]3C[C@@H]4OCO[C@@H]4[C@@H](C)O3)/C=C/O[C@@](C)(O8)C7=O)C2)c(F)cc2c(=O)c(C(=O)O)cn(C3CC3)c12` (some centres not stated), the MIC is 16 µg/mL (≈ 10.4 µM) in the series on Staphylococcus aureus [1]; 8 µg/mL (≈ 5.22 µM) in the series on Staphylococcus aureus [2]; 8 µg/mL (≈ 5.22 µM) with Staphylococcus aureus [3]; greater than 64 µg/mL in the series on Staphylococcus aureus [4]; greater than 64 µg/mL in the series with Escherichia coli. Also, the IC50 in the series with HEK293 is greater than 64 µg/mL.
Take `CC(=O)O[C@H]1[C@H](C)[C@H](O)[C@H](C)[C@@H](O)[C@@H](C(C)OC(=O)C(C)(C)CC(=O)O)/C=C/C=C(/C)C(=O)Nc2c3oc4cc(N5CCC(CCCC(=O)N6Cc7cc(-c8ccc9c(=O)c(C(=O)O)cn(C%10CC%10)c9c8OC(F)F)ccc7[C@H]6C)CC5)cc(O)c4nc-3c3c4c(c(C)c(O)c3c2=O)O[C@](C)(O/C=C/[C@H](O[C@H]2C[C@@H]3OCO[C@@H]3[C@@H](C)O2)[C@H]1C)C4=O` (some centres not stated): the MIC was greater than 64 µg/mL with Staphylococcus aureus [1]; 64 µg/mL (≈ 38.4 µM) in the series with Staphylococcus aureus [2]; 64 µg/mL (≈ 38.4 µM) in the series with Staphylococcus aureus [3]; greater than 64 µg/mL in the series on Staphylococcus aureus [4]; greater than 64 µg/mL in the series with Escherichia coli. Besides, the half-maximal inhibitory concentration (IC50) with HEK293 was greater than 64 µg/mL.
Regarding `COc1c(N2C[C@@H]3CCCN(CCCNc4cc(O)c5nc6c7c8c9c(C)c(O)c7c(=O)c(c-6oc5c4)NC(=O)/C(C)=C\C=C\[C@H](C(C)OC(=O)C(C)(C)CC(=O)O)[C@H](O)[C@@H](C)[C@@H](O)[C@@H](C)[C@H](OC(C)=O)[C@H](C)[C@@H](O[C@H]4C[C@@H]5OCO[C@@H]5[C@@H](C)O4)/C=C/O[C@@](C)(O9)C8=O)[C@@H]3C2)c(F)cc2c(=O)c(C(=O)O)cn(C3CC3)c12` (some centres not stated), the MIC was 16 µg/mL (≈ 10.4 µM) in the series on Staphylococcus aureus [1]; 1 µg/mL (≈ 0.648 µM) in the series with Staphylococcus aureus [2]; 1 µg/mL (≈ 0.648 µM) with Staphylococcus aureus [3]; greater than 64 µg/mL in the series on Staphylococcus aureus [4]; greater than 64 µg/mL in the series with Escherichia coli. The same molecule registered an IC50 in the series on HEK293 of 38 µg/mL (≈ 24.6 µM).
